Reference: paper PMC8248431 (The Febs Journal, 2021)

Columns and labels:
AncDyPD‐b1 D222A = assay: Steady-state kinetics of peroxidase activity, AncDyPD-b1 D222A variant; format: biochemical; conditions: for n (cooperativity constant): cooperativity model, 25 °C, H2O2 with ABTS as electron donor
In short: (§1)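 Purified untagged (SUMO-cleaved) mutant ancestral DyP, expressed in E. coli. H2O2 varied at 25 °C in 50 mM sodium citrate at the ABTS optimal pH 3.0. ABTS was held at its maximum-activity level below substrate inhibition: 10 µM for D222A, D222E and R390K-D222E, 25 µM for R390K, and 50 µM for R390A. Reactions were started with 50–500 nM enzyme, raised to 2.0 µM if activity was low.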

Irpex lacteus F17 DyP = conditions: cited from earlier work
AncDyPD‐b1 = assay: Sulfoxidation; format: biochemical; conditions: 17, 25, and 30 °C, 36 h, pH 3.5, 1.0 mM H2O2, 2.5 mM thioanisole
AncDyPD‐b1 R390A = assay: Steady-state kinetics of peroxidase activity, AncDyPD-b1 R390A variant; format: biochemical; conditions: cooperativity model; 25 °C; H2O2 with ABTS as electron donor
In short: as §1

AncDyPD‐b1 R390K = assay: Steady-state kinetics of peroxidase activity, AncDyPD-b1 R390K variant; format: biochemical; conditions: cooperativity model; 25 °C; H2O2 with ABTS as electron donor
In short: as §1

AncDyPD‐b1 D222E = assay: Steady-state kinetics of peroxidase activity, AncDyPD-b1 D222E variant; format: biochemical; conditions: cooperativity model; 25 °C; H2O2 with ABTS as electron donor
In short: as §1

AncDyPD‐b1 R390K‐D222E = assay: Steady-state kinetics of peroxidase activity, AncDyPD-b1 R390K-D222E variant; format: biochemical; conditions: cooperativity model; 25 °C; H2O2 with ABTS as electron donor
In short: as §1

FtrDyP = assay: Mn2+ oxidation by FtrDyP; format: biochemical, Funalia (Coriolopsis) trogii; conditions: Mn^2+ substrate

Row | n (cooperativity constant) (AncDyPD‐b1 R390A) | n (cooperativity constant) (AncDyPD‐b1 D222A) | n (cooperativity constant) (AncDyPD‐b1 R390K) | n (cooperativity constant) (AncDyPD‐b1 D222E) | n (cooperativity constant) (AncDyPD‐b1 R390K‐D222E) | Structure (SMILES) | Km (Irpex lacteus F17 DyP) [µM] | k cat (Irpex lacteus F17 DyP) [s⁻¹] | further results
1 |  |  |  |  |  | CCn1c(=NN=c2sc3cc(S(=O)(=O)O)ccc3n2CC)sc2cc(S(=O)(=O)O)ccc21 [ABTS, 2,2'‐azino‐bis(3‐ethylbenzothiazoline‐6‐sulfonic acid)] | 62 | 8356 | fold decrease of KM versus WT (AncDyPD‐b1 D222A; ABTS oxidation, D222A vs WT): 80 fold; fold lower k cat than WT (AncDyPD‐b1 D222A; ABTS oxidation, D222A vs WT): 150 fold
2 |  |  |  |  |  | CSc1ccccc1 [thioanisole] |  |  | conversion (peroxygenase activity, sulfoxidation) (AncDyPD‐b1): no conversion
3 | 1 | 2.8 | 2.1 | 2.2 | 2.3 | Nc1c(N=Nc2ccc(S(=O)(=O)CCOS(=O)(=O)[O-])cc2)c(S(=O)(=O)[O-])cc2cc(S(=O)(=O)[O-])c(N=Nc3ccc(S(=O)(=O)CCOS(=O)(=O)[O-])cc3)c(O)c12.[Na+].[Na+].[Na+].[Na+] [RB5, Reactive Black 5] |  |  | 
4 |  |  |  |  |  | O=S(=O)([O-])[O-].[Mn+2] [Mn^2+, MnSO4] |  |  | efficiency of FtrDyP relative to AncDyPD‐b1 (FtrDyP): 500 times
5 | 1 | 1 | 1.2 | 1.4 | 2.2 | OO [H2O2, hydrogen peroxide] |  |  | 
6 |  |  |  |  |  | Nc1c(S(=O)(=O)[O-])cc(Nc2cccc(S(=O)(=O)CCOS(=O)(=O)[O-])c2)c2c1C(=O)c1ccccc1C2=O.[Na+].[Na+] [RB19, Reactive Blue 19] | 133 | 5345 | 
